Published values gathered from unrelated publications.
Lines come from different studies, so protocols differ.
Organism: Mycobacterium tuberculosis
Effect on: microbial growth

For `NC(=S)NN=Cc1ccc(OC(=O)CN2C(=O)CSC2=O)cc1`, the MIC was 2.84 µM (resazurin; H37RV).
With `CO[C@H]1/C=C/O[C@@]2(C)Oc3c(C)c(O)c4c(O)c(c(/C=N/N5CCN(C)CC5)c(O)c4c3C2=O)NC(=O)/C(C)=C\C=C\[C@H](C)[C@H](O)[C@@H](C)[C@@H](O)[C@@H](C)[C@H](OC(C)=O)[C@@H]1C` the MIC was 0.06 µg/mL (H37RV).
`CO[C@H]1/C=C/O[C@@]2(C)Oc3c(C)c(O)c4c(O)c(c(/C=N/N5CCN(C)CC5)c(O)c4c3C2=O)NC(=O)/C(C)=C\C=C\[C@H](C)[C@H](O)[C@@H](C)[C@@H](O)[C@@H](C)[C@H](OC(C)=O)[C@@H]1C` gave an MIC of 0.5 µg/mL (resazurin; H37RV; 21 days).
The MIC of `CO[C@H]1/C=C/O[C@@]2(C)Oc3c(C)c(O)c4c(O)c(c(/C=N/N5CCN(C)CC5)c(O)c4c3C2=O)NC(=O)/C(C)=C\C=C\[C@H](C)[C@H](O)[C@@H](C)[C@@H](O)[C@@H](C)[C@H](OC(C)=O)[C@@H]1C` is reported as 0.1 µg/mL (resazurin; H37RV; 7 days).
`CC[C@@H](CO)NCCN[C@@H](CC)CO` gave an MIC of 1 µg/mL (resazurin; H37RV; 5 days).
For `CCOc1cc(C=NNC(N)=S)ccc1OC(=O)CN1C(=O)CSC1=O`, the MIC was 0.63 µM (resazurin; H37RV).
The MIC of `CCc1cc(=O)c2c(OCC(O)CN(CC)CC)c3ccoc3c(OC)c2o1` (centres unmarked) is reported as 64 µg/mL (resazurin; 21 days).
With `CCOC(=O)c1c(-c2ccc(OC)cc2)oc2ccc(OCc3cn(Cc4ccccc4)nn3)c(CN3CCCCC3)c12` the MIC was 2.4 µM (CDC1551).
For `CCc1cc(=O)c2c(OCC(O)CN3CCOCC3)c3ccoc3c(OC)c2o1` (centres unmarked), the MIC was 64 µg/mL (resazurin; 21 days).
The MIC of `CO[C@H]1/C=C/O[C@@]2(C)Oc3c(C)c(O)c4c(O)c(c(/C=N/N5CCN(C)CC5)c(O)c4c3C2=O)NC(=O)/C(C)=C\C=C\[C@H](C)[C@H](O)[C@@H](C)[C@@H](O)[C@@H](C)[C@H](OC(C)=O)[C@@H]1C` is reported as 0.152 µM (resazurin; H37RV).
The MIC of `CO[C@H]1/C=C/O[C@@]2(C)Oc3c(C)c(O)c4c(O)c(c(/C=N/N5CCN(C)CC5)c(O)c4c3C2=O)NC(=O)/C(C)=C\C=C\[C@H](C)[C@H](O)[C@@H](C)[C@@H](O)[C@@H](C)[C@H](OC(C)=O)[C@@H]1C` is reported as 0.01 µM (H37RA).
With `CCc1cc(=O)c2c(OCC(O)CNC(C)(C)C)c3ccoc3c(OC)c2o1` (centres unmarked) the MIC was 128 µg/mL (resazurin; H37RV; 21 days).
With `CCc1nc2[nH]c(=O)n(O)c(=O)c2s1` the MIC was 46.4 µM.
`COc1c(N2C[C@@H]3CCCN[C@@H]3C2)c(F)cc2c(=O)c(C(=O)O)cn(C3CC3)c12` gave an MIC of 0.13 µM (H37RV).
The MIC of `[H]/N=C(/N)N[C@H]1[C@H](O)[C@@H](O)[C@H](O[C@@H]2O[C@@H](C)[C@](O)(C=O)[C@H]2O[C@@H]2O[C@@H](CO)[C@H](O)[C@@H](O)[C@@H]2NC)[C@@H](N/C(N)=N\[H])[C@@H]1O` is reported as 0.43 µM (resazurin; H37RV).
The MIC of `O=c1[nH]c2ncsc2c(=O)n1O` is reported as 27.4 µM.
For `CCc1ccc(CCNc2cc(-c3ccccn3)nc3nncn23)cc1`, the MIC was 0.12 µM (H37RV).
The MIC of `C#CC[N+]1(CC)CCc2c(sc(NC(=O)c3c(F)c(F)c(F)c(F)c3F)c2C(=O)OCC)C1` (centres unmarked) is reported as 5.8 µM (CDC1551).
`Fc1cccc(CCOc2cc(-c3ccccn3)nc3ncnn23)c1` gave an MIC of over 100 µM (H37RV).
`NNC(=O)c1ccncc1` has an MIC of 0.0625 µg/mL (resazurin; H37RV; 21 days).
With `c1ccc(CCOc2cc(-c3ccccn3)nc3ncnn23)cc1` the MIC was over 100 µM (H37RV).
`CC[C@@H](CO)NCCN[C@@H](CC)CO` gave an MIC of 1.56 µg/mL (resazurin; H37RV; 7 days).
The MIC of `CO[C@H]1/C=C/O[C@@]2(C)Oc3c(C)c(O)c4c(O)c(c(/C=N/N5CCN(C)CC5)c(O)c4c3C2=O)NC(=O)/C(C)=C\C=C\[C@H](C)[C@H](O)[C@@H](C)[C@@H](O)[C@@H](C)[C@H](OC(C)=O)[C@@H]1C` is reported as 0.03 µg/mL (resazurin; H37RV; 5 days).
For `Cc1nc2[nH]c(=O)n(O)c(=O)c2s1`, the MIC was 20.4 µM.
With `FC(F)(F)c1ccc(CCNc2cc(-c3ccccn3)nc3nncn23)cc1` the MIC was 0.53 µM (H37RV).
`[H]/N=C(/N)N[C@H]1[C@H](O)[C@@H](O)[C@H](O[C@@H]2O[C@@H](C)[C@](O)(C=O)[C@H]2O[C@@H]2O[C@@H](CO)[C@H](O)[C@@H](O)[C@@H]2NC)[C@@H](N/C(N)=N\[H])[C@@H]1O` has an MIC of 64 µg/mL (resazurin; 21 days).
For `CCOC(=O)c1c(-c2ccc(OC)cc2)oc2ccc(OCc3cn(C[C@H]4O[C@H](O[C@H]5O[C@H](CO)[C@@H](O)[C@H](O)[C@H]5O)[C@H](O)[C@@H](O)[C@@H]4O)nn3)c(CN3CCCCC3)c12`, the MIC was 77.3 µM (CDC1551).
`CCc1cc(=O)c2c(O)c3ccoc3c(OC)c2o1` has an MIC of 128 µg/mL (resazurin; 21 days).
With `COc1ccc(-c2oc3ccc(O)c(CN4CCCCC4)c3c2C(=O)NCc2cn(C[C@H]3O[C@H](O[C@H]4O[C@H](CO)[C@@H](O)[C@H](O)[C@H]4O)[C@H](O)[C@@H](O)[C@@H]3O)nn2)cc1` the MIC was 0.7 µM (CDC1551).
With `CCc1cc(=O)c2c(OCC(O)CNC(C)C)c3ccoc3c(OC)c2o1` (centres unmarked) the MIC was 64 µg/mL (resazurin; H37RV; 21 days).
`FC(F)Oc1ccc(CCNc2cc(-c3ccccn3)nc3nncn23)cc1` gave an MIC of 1.1 µM (H37RV).
With `NNC(=O)c1ccncc1` the MIC was 0.228 µM (resazurin; H37RV).
The MIC of `FC(F)(F)c1ccc(CCNc2cc(-c3ccccn3)nc3nnc(C4CC4)n23)cc1` is reported as 17 to 50 µM (H37RV; 5 days).
With `NNC(=O)c1ccncc1` the MIC was 0.125 µg/mL (H37RV).
The MIC of `Clc1ccc(CCNc2cc(-c3ccccn3)nc3nnc(C4CC4)n23)cc1` is reported as 17 to 50 µM (H37RV; 5 days).
`O=c1[nH]c2nc(-c3cccnc3)sc2c(=O)n1O` gave an MIC of over 100 µM.
`CCc1ccc(CCNc2cc(-c3ccccn3)nc3cc(Br)nn23)cc1` gave an MIC of 21 µM (H37RV).
The MIC of `O=[N+]([O-])c1cn2c(n1)OC[C@@H](OCc1ccc(OC(F)(F)F)cc1)C2` is reported as 0.31 µM (H37RV).
